In ChEMBL document CHEMBL4130408, “Photoactivation provides a mechanistic explanation for pan-assay interference behaviour of 2-aminopyrroles in lipoxygenase inhibition” (Eur J Med Chem, 2017):

Target: T1, Polyunsaturated fatty acid lipoxygenase ALOX15 (Homo sapiens) (UniProt P16050)
T1 sequence (whole entry): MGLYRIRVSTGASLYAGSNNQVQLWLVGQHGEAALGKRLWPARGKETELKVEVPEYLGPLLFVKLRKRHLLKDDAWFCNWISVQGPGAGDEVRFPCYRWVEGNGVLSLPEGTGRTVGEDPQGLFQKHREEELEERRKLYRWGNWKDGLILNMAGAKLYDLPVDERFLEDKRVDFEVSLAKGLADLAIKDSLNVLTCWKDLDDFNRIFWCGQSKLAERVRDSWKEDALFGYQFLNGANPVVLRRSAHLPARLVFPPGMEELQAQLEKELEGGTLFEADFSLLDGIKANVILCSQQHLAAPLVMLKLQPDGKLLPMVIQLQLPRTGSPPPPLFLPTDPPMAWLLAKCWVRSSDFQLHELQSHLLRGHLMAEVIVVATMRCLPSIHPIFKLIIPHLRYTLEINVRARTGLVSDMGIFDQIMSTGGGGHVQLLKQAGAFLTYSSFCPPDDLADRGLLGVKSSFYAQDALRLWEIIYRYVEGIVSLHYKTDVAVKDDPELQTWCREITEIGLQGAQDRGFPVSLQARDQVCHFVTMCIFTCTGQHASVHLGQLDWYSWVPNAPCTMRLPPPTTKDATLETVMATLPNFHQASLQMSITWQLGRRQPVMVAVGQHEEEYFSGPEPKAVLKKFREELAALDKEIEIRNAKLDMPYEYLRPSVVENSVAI
Test: Inhibition of recombinant human 15-LOX-1 expressed in Escherichia coli BL21(DE3) assessed as residual activity at 50 uM using linoleic acid as substrate preincubated for 10 mins followed by substrate addition
In short: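 h-15-LOX-1 (1:100 enzyme stock, 1:400 final) preincubated 10 min at room temperature with inhibitor in 25 mM HEPES pH 7.4, then linoleic acid added to 25 µM final (inhibitor 50 µM final). 13(S)-HpODE formation read as A234 over time, rate taken from linear part within first 16 min; no-inhibitor = 100%, no-enzyme = 0%. Triplicate.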

Nc1[nH]c(C(=O)c2ccc(Br)cc2)c(-c2ccc(Br)cc2)c1C(=O)NCCc1c[nH]c2ccccc12 was tested, and the Activity was 30.6%.

Compound Nc1[nH]c(C(=O)c2ccccc2)c(-c2cccc(C(F)(F)F)c2)c1C(=O)NCc1cccc2ccccc12 has an Activity of 2.31%.

Nc1[nH]c(C(=O)c2ccc(Br)cc2)c(-c2ccc3c(c2)OCO3)c1C(=O)NCCc1c[nH]c2ccccc12 showed an Activity of 75.9%.

COc1ccc(C(=O)c2[nH]c(N)c(C(=O)NCCc3c[nH]c4ccccc34)c2-c2ccccc2C(F)(F)F)cc1 showed an Activity of 97.2%.

In the case of COc1ccc(-c2c(C(=O)c3ccccc3)[nH]c(N)c2C(N)=O)cc1OC, the Activity is reported as 117%.

CC(C)(C)C(=O)c1c(N)[nH]c(C(=O)c2ccccc2)c1-c1ccccc1 showed an Activity of 112%.

In the case of COc1ccc(C(=O)c2[nH]c(N)c(C(=O)NCCc3c[nH]c4ccccc34)c2-c2ccc(Cl)cc2)cc1, the Activity is reported as 68.1%.

For Nc1[nH]c(C(=O)c2ccccc2)c(-c2ccc(C(F)(F)F)cc2)c1C(=O)NCc1ccc(Cl)cc1Cl, the Activity was 74.7%.

COc1cc(-c2c(C(=O)c3ccccc3)[nH]c(N)c2C(=O)NCCc2c[nH]c3ccccc23)ccc1F showed an Activity of 37.1%.

With Nc1[nH]c(C(=O)c2ccccc2)c(-c2ccccc2C(F)(F)F)c1C(=O)NCc1ccc(F)cc1 the Activity was 92.2%.

With COCCNC(=O)c1c(N)[nH]c(C(=O)c2ccc(Br)cc2)c1-c1cccc2ccc(OC)cc12 the Activity was 75.6%.

Work on Nc1[nH]c(C(=O)c2ccccc2)c(-c2ccccc2Cl)c1C(=O)c1ccccc1 yielded an Activity of 70.9%.

Nc1[nH]c(C(=O)c2ccccc2)c(-c2ccc(F)cc2)c1C(=O)c1c[nH]c2ccccc12 showed an Activity of 116%.

Work on COc1ccc(-c2c(C(=O)c3ccccc3)[nH]c(N)c2C(=O)c2c[nH]c3ccccc23)cc1OC yielded an Activity of 82.5%.

Nc1[nH]c(C(=O)c2ccccc2)c(-c2ccc(Br)cc2)c1C(=O)N1CCN(CCO)CC1 gave an Activity of 100%.

In the case of Nc1[nH]c(C(=O)c2ccccc2)c(-c2cccnc2)c1C(=O)NCCc1c[nH]c2ccccc12, the Activity is reported as 82.5%.

Work on Nc1[nH]c(C(=O)c2ccccc2)c(-c2cccnc2)c1C(=O)NCCc1ccc(Cl)cc1Cl yielded an Activity of 99.9%.

In the case of Nc1[nH]c(C(=O)c2ccccc2)c(-c2cccc3ccccc23)c1C(=O)c1ccc(Br)cc1, the Activity is reported as 107%.

With Nc1[nH]c(C(=O)c2ccccc2)c(-c2ccc(Br)cc2)c1C(=O)c1ccccc1 the Activity was 63.2%.

Nc1[nH]c(C(=O)c2ccccc2)c(-c2ccc(Cl)cc2Cl)c1C(=O)NCCc1c[nH]c2ccccc12 gave an Activity of 22.8%.

With Nc1[nH]c(C(=O)c2ccccc2)c(-c2ccc([N+](=O)[O-])cc2)c1C(=O)NCCc1c[nH]c2ccccc12 the Activity was 54.3%.

In the case of Nc1[nH]c(C(=O)c2ccccc2)c(-c2cccc3ccccc23)c1C(=O)NCc1ccccc1, the Activity is reported as 92.5%.

Compound N#Cc1c(N)[nH]c(C(=O)c2ccccc2)c1-c1ccc(Cl)cc1 has an Activity of 92.2%.

In the case of Nc1[nH]c(C(=O)c2ccccc2)c(-c2cccc(C(F)(F)F)c2)c1C(=O)NCCc1c[nH]c2ccccc12, the Activity is reported as 52.6%.

Nc1[nH]c(C(=O)c2ccc(Br)cc2)c(-c2ccc(Br)cc2)c1C(=O)NC1CCCCC1 gave an Activity of 83.4%.

NC(=O)c1c(N)[nH]c(C(=O)c2ccccc2)c1-c1ccccc1 gave an Activity of 116%.

In the case of Nc1[nH]c(C(=O)c2ccccc2)c(-c2ccc(Cl)cc2[N+](=O)[O-])c1C(=O)NCCc1c[nH]c2ccccc12, the Activity is reported as 72.5%.

In the case of Nc1[nH]c(C(=O)c2ccccc2)c(-c2ccc(Br)cc2)c1C(=O)c1cccs1, the Activity is reported as 81.3%.

Nc1[nH]c(C(=O)c2ccccc2)c(-c2ccc3ccccc3c2)c1C(=O)NCc1cccc2ccccc12 showed an Activity of 98.6%.

Nc1[nH]c(C(=O)c2ccccc2)c(-c2ccc(Cl)cc2)c1C(=O)N1CCCC1 gave an Activity of 123%.

Compound Nc1[nH]c(C(=O)c2ccccc2)c(-c2ccccc2Br)c1C(=O)c1cccs1 has an Activity of 59.8%.

With COc1ccc(CNC(=O)c2c(N)[nH]c(C(=O)c3ccccc3)c2-c2ccc3ccccc3c2)cc1OC the Activity was 120%.

In the case of CC(C)(C)C(=O)c1c(N)[nH]c(C(=O)c2ccccc2)c1-c1cc2ccccc2nc1Cl, the Activity is reported as 104%.

Work on Nc1[nH]c(C(=O)c2ccccc2)c(-c2ccc3ccccc3c2)c1C(=O)NCc1ccc(-c2ccccc2)cc1 yielded an Activity of 122%.

Work on Nc1[nH]c(C(=O)c2ccccc2)c(-c2cccc3ccccc23)c1C(=O)c1cccs1 yielded an Activity of 73.7%.

Work on CC(C)(C)C(=O)c1c(N)[nH]c(C(=O)c2ccccc2)c1-c1ccc(Cl)cc1 yielded an Activity of 94.5%.

Work on Nc1[nH]c(C(=O)c2ccccc2)c(-c2cccc3ccccc23)c1C(=O)NCc1ccc(F)c(F)c1 yielded an Activity of 62.2%.

Work on Cc1cc(C)cc(-c2c(C(=O)c3ccc(Br)cc3)[nH]c(N)c2C(=O)NCc2ccc(Cl)cc2)c1 yielded an Activity of 98.5%.

COC(=O)c1c(N)[nH]c(C(=O)c2ccccc2)c1-c1ccc(Cl)cc1 was tested, and the Activity was 96%.

For Nc1[nH]c(C(=O)c2ccccc2)c(-c2ccc3c(c2)OCO3)c1C(=O)NCCc1c[nH]c2ccccc12, the Activity was 62.7%.

COc1cc(-c2c(C(=O)c3ccccc3)[nH]c(N)c2C(N)=O)ccc1O gave an Activity of 98.8%.

Compound Nc1[nH]c(C(=O)c2ccccc2)c(-c2ccccc2Br)c1C(=O)NC1CCCCC1 has an Activity of 86.7%.

Compound COc1ccc(-c2c(C(=O)c3ccccc3)[nH]c(N)c2C(=O)NC2CC2)cc1OC has an Activity of 90.2%.

Nc1[nH]c(C(=O)c2ccccc2)c(-c2cccc3ccccc23)c1C(=O)c1ccccc1 was tested, and the Activity was 108%.

COc1ccc(C(=O)c2[nH]c(N)c(C(=O)c3c[nH]c4ccccc34)c2-c2ccc(F)c(OC)c2)cc1 was tested, and the Activity was 75.8%.

With Nc1[nH]c(C(=O)c2ccccc2)c(-c2cccc(C(F)(F)F)c2)c1C(=O)c1c[nH]c2ccccc12 the Activity was 114%.

Work on Nc1[nH]c2cc(Cl)ccc2c1C(=O)N1CCOCC1 yielded an Activity of 107%.

NC(=O)c1c(N)[nH]c(C(=O)c2ccccc2)c1-c1ccc(Br)cc1 gave an Activity of 99.3%.

Compound Cc1ccccc1-c1c(C(=O)c2ccccc2)[nH]c(N)c1C(=O)NCCc1c[nH]c2ccccc12 has an Activity of 62.5%.

Nc1[nH]c(C(=O)c2ccccc2)c(-c2ccc(C(F)(F)F)cc2)c1C(=O)NCCc1c[nH]c2ccccc12 was tested, and the Activity was 43.5%.

Nc1[nH]c(C(=O)c2ccccc2)c(-c2cccc(Br)c2)c1C(=O)c1ccccc1 showed an Activity of 61.2%.

For NC(=O)c1c(N)[nH]c(C(=O)c2ccccc2)c1-c1ccccc1C(F)(F)F, the Activity was 93.6%.

Nc1[nH]c(C(=O)c2ccccc2)c(-c2ccccc2C(F)(F)F)c1C(=O)NCCc1c[nH]c2ccccc12 gave an Activity of 45.5%.

Nc1[nH]c(C(=O)c2ccccc2)c(-c2ccc([N+](=O)[O-])cc2)c1C(=O)N1CCC(CO)CC1 showed an Activity of 85%.

With COc1cc(-c2c(C(=O)c3ccccc3)[nH]c(N)c2C(N)=O)ccc1F the Activity was 110%.

In the case of COC(=O)c1c(N)[nH]c(C(=O)c2ccccc2)c1-c1ccc(Br)cc1, the Activity is reported as 94%.

With Nc1[nH]c(C(=O)c2ccccc2)c(-c2ccccc2C(F)(F)F)c1C(=O)c1cccs1 the Activity was 86.4%.

With Cc1ccc([C@@H](C)NC(=O)c2c(N)[nH]c(C(=O)c3ccccc3)c2-c2ccccc2C(F)(F)F)cc1 the Activity was 96.4%.

Nc1[nH]c(C(=O)c2ccccc2)c(-c2cccc3ccccc23)c1C(=O)c1c(-c2ccccc2)[nH]c2ccccc12 showed an Activity of 89.9%.

Nc1[nH]c(C(=O)c2ccccc2)c(-c2ccncc2)c1C(=O)NC1CC1 showed an Activity of 91%.

COc1ccc(-c2c(C(=O)c3ccc(Br)cc3)[nH]c(N)c2C(=O)NCCc2c[nH]c3ccccc23)cc1OC was tested, and the Activity was 63.8%.

For COc1ccc(-c2c(C(=O)c3ccccc3)[nH]c(N)c2C(=O)c2ccc(Br)cc2)cc1OC, the Activity was 94.7%.

For Cc1[nH]c2ccccc2c1C(=O)NCc1ccc(CNC(=O)c2c(N)[nH]c3ccccc23)cc1, the Activity was 115%.
